Reference: ChEMBL document CHEMBL1126990, “Design and synthesis of 18F-labeled neurotoxic analogs of MPTP” (J Med Chem, 1993)

Assays:
Mus musculus [1] = species: Mus musculus; test: Biodistribution of [18F]-radiolabeled compound in the mouse lung after 90 minutes (average uptake in (%injected dose)/(% body weight); format: ADME, organism-based; conditions: in vivo, 1.5 h
Summary of the method: (§1)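 Adult male C57 Black mice (about 20 g), anesthetized with 1 mg sodium pentobarbital ip, given 0.1 mL (~0.05 mCi) tracer via tail vein. Killed by cervical dislocation at set times (5–90 min). Organs sampled, counted, weighed. Injected dose measured against weighed standards, minus residual tail activity. %id/g multiplied by body weight gives normalized uptake. Mean ± SD, N = 3 (N = 2 at 5 min).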

Mus musculus [2] = species: Mus musculus; test: Biodistribution of [18F]-radiolabeled compound in the mouse liver after 90 minutes (average uptake in (%injected dose)/(% body weight); format: ADME, organism-based; conditions: in vivo, 1.5 h; summary of the method: as §1
Mus musculus [3] = species: Mus musculus; test: Biodistribution of [18F]-radiolabeled compound in the mouse blood after 90 minutes (average uptake in (%injected dose)/(% body weight); format: ADME, organism-based; conditions: in vivo, 1.5 h; summary of the method: as §1
Mus musculus [4] = species: Mus musculus; test: Biodistribution of [18F]-radiolabeled compound in the mouse spleen after 30 minutes (average uptake in (%injected dose)/(% body weight); format: ADME, organism-based; conditions: in vivo, 0.5 h; summary of the method: as §1
Mus musculus [5] = species: Mus musculus; test: Biodistribution of [18F]-radiolabeled compound in the mouse bone after 5 minutes (average uptake in (%injected dose)/(% body weight); format: ADME, organism-based, Bone element; conditions: in vivo; summary of the method: as §1
Mus musculus [6] = species: Mus musculus; test: Biodistribution of [18F]-radiolabeled compound in the mouse muscle after 90 minutes (average uptake in (%injected dose)/(% body weight); format: ADME, organism-based, Muscle tissue; conditions: in vivo, 1.5 h; summary of the method: as §1
Mus musculus [7] = species: Mus musculus; test: Biodistribution of [18F]-radiolabeled compound in the mouse brain after 5 minutes (average uptake in (%injected dose)/(% body weight); format: ADME, organism-based; conditions: in vivo; summary of the method: as §1
Mus musculus [8] = species: Mus musculus; test: Biodistribution of [18F]-radiolabeled compound in the mouse muscle after 30 minutes (average uptake in (%injected dose)/(% body weight); format: ADME, organism-based, Muscle tissue; conditions: in vivo, 0.5 h; summary of the method: as §1
Mus musculus [9] = species: Mus musculus; test: Biodistribution of [18F]-radiolabeled compound in the mouse heart after 60 minutes (average uptake in (%injected dose)/(% body weight); format: ADME, organism-based; conditions: in vivo, 1 h; summary of the method: as §1
Mus musculus [10] = species: Mus musculus; test: Biodistribution of [18F]-radiolabeled compound in the mouse liver after 15 minutes (average uptake in (%injected dose)/(% body weight); format: ADME, organism-based; conditions: in vivo, 0.25 h; summary of the method: as §1
Mus musculus [11] = species: Mus musculus; test: Biodistribution of [18F]-radiolabeled compound in the mouse heart after 90 minutes (average uptake in (%injected dose)/(% body weight); format: ADME, organism-based; conditions: in vivo, 1.5 h; summary of the method: as §1
Mus musculus [12] = species: Mus musculus; test: Biodistribution of [18F]-radiolabeled compound in the mouse bone after 60 minutes (average uptake in (%injected dose)/(% body weight); format: ADME, organism-based, Bone element; conditions: in vivo, 1 h; summary of the method: as §1
Mus musculus [13] = species: Mus musculus; test: Biodistribution of [18F]-radiolabeled compound in the mouse muscle after 15 minutes (average uptake in (%injected dose)/(% body weight); format: ADME, organism-based, Muscle tissue; conditions: in vivo, 0.25 h; summary of the method: as §1
[14] = separate experiments, n=4); format: ADME
Summary of the method: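 Rat liver MAO (crude P2 mitochondrial fraction from adult male Wistar rats, in pH 7.4 phosphate buffer) incubated with substrate at 30 μM to 5 mM; colorimetric detection of H2O2 formed. Blanks contained 0.1 mM pargyline. Vmax and Km from linear regression of Lineweaver-Burk plots; means ± SE of n separate experiments; ANOVA with post-hoc Scheffe test.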

Mus musculus [15] = species: Mus musculus; test: Biodistribution of [18F]-radiolabeled compound in the mouse heart after 30 minutes (average uptake in (%injected dose)/(% body weight); format: ADME, organism-based; conditions: in vivo, 0.5 h; summary of the method: as §1
Mus musculus [16] = species: Mus musculus; test: Biodistribution of [18F]-radiolabeled compound in the mouse lung after 30 minutes (average uptake in (%injected dose)/(% body weight); format: ADME, organism-based; conditions: in vivo, 0.5 h; summary of the method: as §1
Mus musculus [17] = species: Mus musculus; test: Biodistribution of [18F]-radiolabeled compound in the mouse liver after 5 minutes (average uptake in (%injected dose)/(% body weight); format: ADME, organism-based; conditions: in vivo; summary of the method: as §1
Mus musculus [18] = species: Mus musculus; test: Biodistribution of [18F]-radiolabeled compound in the mouse muscle after 60 minutes (average uptake in (%injected dose)/(% body weight); format: ADME, organism-based, Muscle tissue; conditions: in vivo, 1 h; summary of the method: as §1
Mus musculus [19] = species: Mus musculus; test: Biodistribution of [18F]-radiolabeled compoundP in the mouse spleen after 15 minutes (average uptake in (%injected dose)/(% body weight); format: ADME, organism-based; conditions: in vivo, 0.25 h; summary of the method: as §1
Mus musculus [20] = species: Mus musculus; test: Biodistribution of [18F]-radiolabeled compound in the mouse intestine after 30 min (average uptake in (%injected dose)/(% body weight); format: ADME, organism-based; conditions: in vivo, 0.5 h; summary of the method: as §1
Mus musculus [21] = species: Mus musculus; test: Biodistribution of [18F]-radiolabeled compound in the mouse brain after 30 minutes (average uptake in (%injected dose)/(% body weight); format: ADME, organism-based; conditions: in vivo, 0.5 h; summary of the method: as §1
Mus musculus [22] = species: Mus musculus; test: Biodistribution of [18F]-radiolabeled compound in the mouse kidney after 5 minutes (average uptake in (%injected dose)/(% body weight); format: ADME, organism-based; conditions: in vivo; summary of the method: as §1
Mus musculus [23] = species: Mus musculus; test: Biodistribution of [18F]-radiolabeled compound in the mouse kidney after 30 minutes (average uptake in (%injected dose)/(% body weight); format: ADME, organism-based; conditions: in vivo, 0.5 h; summary of the method: as §1
Mus musculus [24] = species: Mus musculus; test: Biodistribution of [18F]-radiolabeled compound in the mouse heart after 15 minutes (average uptake in (%injected dose)/(% body weight); format: ADME, organism-based; conditions: in vivo, 0.25 h; summary of the method: as §1
Mus musculus [25] = species: Mus musculus; test: Biodistribution of [18F]-radiolabeled compound in the mouse liver after 30 minutes (average uptake in (%injected dose)/(% body weight); format: ADME, organism-based; conditions: in vivo, 0.5 h; summary of the method: as §1
Mus musculus [26] = species: Mus musculus; test: Biodistribution of [18F]-radiolabeled compound in the mouse blood after 30 minutes (average uptake in (%injected dose)/(% body weight); format: ADME, organism-based; conditions: in vivo, 0.5 h; summary of the method: as §1
Mus musculus [27] = species: Mus musculus; test: Biodistribution of [18F]-radiolabeled compound in the mouse blood after 5 minutes (average uptake in (%injected dose)/(% body weight); format: ADME, organism-based; conditions: in vivo; summary of the method: as §1

CN1CC=C(c2ccccc2CF)CC1
Time (Mus musculus [1]): 1.46 min | Time (Mus musculus [2]): 0.778 min | Time (Mus musculus [3]): 0.25 min | Time (Mus musculus [4]): 1.04 min | Time (Mus musculus [5]): 0.87 min | Time (Mus musculus [6]): 0.24 min | Time (Mus musculus [7]): 1.48 min | Time (Mus musculus [8]): 0.43 min | Time (Mus musculus [9]): 1.88 min | Time (Mus musculus [10]): 2.33 min | Time (Mus musculus [11]): 1.84 min | Time (Mus musculus [12]): 2.22 min | Time (Mus musculus [13]): 0.54 min | Km [14]: 159 µM | Time (Mus musculus [15]): 2.03 min | Time (Mus musculus [16]): 2.54 min | Time (Mus musculus [17]): 2.3 min | Time (Mus musculus [18]): 0.3 min | Time (Mus musculus [19]): 1.33 min | Time (Mus musculus [20]): 1.06 min | Time (Mus musculus [21]): 0.68 min | Time (Mus musculus [22]): 4.04 min | Time (Mus musculus [23]): 1.36 min | Time (Mus musculus [24]): 2.41 min | Time (Mus musculus [25]): 1.36 min | Time (Mus musculus [26]): 0.4 min | Time (Mus musculus [27]): 0.67 min
